Data taken from ChEMBL document CHEMBL4270565, “Design, synthesis and antimicrobial evaluation of propylene-tethered ciprofloxacin-isatin hybrids” (Eur J Med Chem, 2018).
Values after ≈ are worked out from the molar mass of the structure shown.

What was measured:
[1] = test system: Escherichia coli; assay: Antibacterial activity against extended-spectrum beta-lactamase harboring Escherichia coli ATCC 35218 after 18 to 24 hrs by two-fold serial dilution method; assay type: functional
Outline: (§1)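 Agar two-fold serial dilution in Mueller-Hinton agar. Strains came from the Chinese Center for Disease Control and Prevention. Compounds were dissolved in 0.1 N NaOH and water, then diluted in melted agar to final levels stepping down from 128. Plates were inoculated with bacterial cfu and incubated at 35 C for 18–24 h. MIC is the lowest concentration giving 90% growth inhibition.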

[2] = test system: Providencia rettgeri; assay: Antibacterial activity against Providencia rettgeri ATCC 31052 after 18 to 24 hrs by two-fold serial dilution method; assay type: functional
Outline: (§2)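 Agar two-fold dilution MIC. Compounds were dissolved in 0.1 N NaOH and water, then serially diluted in melted Mueller-Hinton agar, with top concentrations starting at 128. Plates were inoculated at about 10 cfu and incubated at 35 °C for 18–24 h. MIC was taken as the lowest concentration giving 90% inhibition of growth.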

[3] = test system: Proteus vulgaris; assay: Antibacterial activity against Proteus vulgaris ATCC 29905 after 18 to 24 hrs by two-fold serial dilution method; assay type: functional; outline: as §2
[4] = test system: Klebsiella pneumoniae; assay: Antibacterial activity against extended-spectrum beta-lactamase deficient Klebsiella pneumoniae 15-2 after 18 to 24 hrs by two-fold serial dilution method; assay type: functional; outline: as §2
[5] = test system: Staphylococcus aureus; assay: Antibacterial activity against methicillin-resistant Staphylococcus aureus ATCC 33591 after 18 to 24 hrs by two-fold serial dilution method; assay type: functional; outline: as §1
[6] = test system: Citrobacter freundii; assay: Antibacterial activity against extended-spectrum beta-lactamase harboring Citrobacter freundii ATCC 43864 after 18 to 24 hrs by two-fold serial dilution method; assay type: functional; outline: as §1
[7] = test system: Staphylococcus epidermidis; assay: Antibacterial activity against methicillin-sensitive Staphylococcus epidermidis ATCC 12228 after 18 to 24 hrs by two-fold serial dilution method; assay type: functional; outline: as §2
[8] = test system: Enterobacter cloacae; assay: Antibacterial activity against Enterobacter cloacae ATCC 43560 after 18 to 24 hrs by two-fold serial dilution method; assay type: functional
[9] = test system: Enterococcus faecium; assay: Antibacterial activity against Enterococcus faecium 13-7 after 18 to 24 hrs by two-fold serial dilution method; assay type: functional; outline: as §2
[10] = test system: Mycobacterium tuberculosis; assay: Antimycobacterial activity against Mycobacterium tuberculosis H37Rv after 7 days; assay type: functional; details: 168 h
Outline: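 Rapid direct susceptibility test in 48-well plates. Two-fold dilutions of compound from DMSO stocks were mixed with an equal volume of bacterial suspension. Medium-only wells served as growth controls and water-only wells as no-growth controls. Plates were sealed and held at 37 C in a humid box, and controls were checked at 3 days. MIC (90% growth inhibition) was read visually by high-magnification observation of the cells and re-read at 7 days.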

[11] = test system: Staphylococcus epidermidis; assay: Antibacterial activity against methicillin-resistant Staphylococcus epidermidis 13-3 after 18 to 24 hrs by two-fold serial dilution method; assay type: functional; outline: as §1
[12] = test system: Enterococcus faecium; assay: Antibacterial activity against Enterococcus faecium ATCC 700221 after 18 to 24 hrs by two-fold serial dilution method; assay type: functional; outline: as §2
[13] = test system: Serratia marcescens; assay: Antibacterial activity against Serratia marcescens ATCC 21074 after 18 to 24 hrs by two-fold serial dilution method; assay type: functional; outline: as §2
[14] = test system: Staphylococcus aureus; assay: Antibacterial activity against methicillin-sensitive Staphylococcus aureus ATCC 29213 after 18 to 24 hrs by two-fold serial dilution method; assay type: functional; outline: as §1
[15] = test system: Enterococcus faecalis; assay: Antibacterial activity against Enterococcus faecalis ATCC 51299 after 18 to 24 hrs by two-fold serial dilution method; assay type: functional; outline: as §2
[16] = test system: Pseudomonas aeruginosa; assay: Antibacterial activity against Pseudomonas aeruginosa ATCC 27853 after 18 to 24 hrs by two-fold serial dilution method; assay type: functional; outline: as §2
[17] = test system: Escherichia coli; assay: Antibacterial activity against extended-spectrum beta-lactamase deficient Escherichia coli ATCC 25922 after 18 to 24 hrs by two-fold serial dilution method; assay type: functional; outline: as §2
[18] = test system: Klebsiella pneumoniae; assay: Antibacterial activity against extended-spectrum beta-lactamase harboring Klebsiella pneumoniae ATCC 700603 after 18 to 24 hrs by two-fold serial dilution method; assay type: functional; outline: as §1
[19] = Cytotoxicity against African green monkey Vero cells assessed as reduction in cell viability after 72 hrs by MTT assay; assay type: cell-based; details: chlorocebus sabaeus
Outline: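 VERO cells were kept in MEM with Earle's salts and 10% FBS at 37 °C, 5% CO2. They were seeded in 96-well plates and allowed to recover for 24 h. Cells were then exposed to compounds in DMSO over a series from 1000 down to 4 for 72 h. Viability was read by MTT, and CC50 was calculated by Bliss analysis.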

[20] = test system: Enterococcus faecalis; assay: Antibacterial activity against Enterococcus faecalis ATCC 29212 after 18 to 24 hrs by two-fold serial dilution method; assay type: functional; outline: as §2
[21] = test system: Morganella morganii; assay: Antibacterial activity against Morganella morganii ATCC 25830 after 18 to 24 hrs by two-fold serial dilution method; assay type: functional; outline: as §2
[22] = test system: Acinetobacter calcoaceticus; assay: Antibacterial activity against Acinetobacter calcoaceticus ATCC 19606 after 18 to 24 hrs by two-fold serial dilution method; assay type: functional; outline: as §2
[23] = test system: Stenotrophomonas maltophilia; assay: Antibacterial activity against Stenotrophomonas maltophilia ATCC 13636 after 18 to 24 hrs by two-fold serial dilution method; assay type: functional; outline: as §2
[24] = test system: Klebsiella aerogenes; assay: Antibacterial activity against Enterobacter aerogenes ATCC 13048 after 18 to 24 hrs by two-fold serial dilution method; assay type: functional; outline: as §2
[25] = test system: Proteus mirabilis; assay: Antibacterial activity against Proteus mirabilis 13-1 after 18 to 24 hrs by two-fold serial dilution method; assay type: functional; outline: as §2

Structure (SMILES)	MIC90 [1] [µg/mL]	MIC90 [2] [µg/mL]	MIC90 [3] [µg/mL]	MIC90 [4] [µg/mL]	MIC90 [5] [µg/mL]	MIC90 [6] [µg/mL]	MIC90 [7] [µg/mL]	MIC90 [8] [µg/mL]	MIC90 [9] [µg/mL]	MIC90 [10] [µg/mL]	MIC90 [11] [µg/mL]	MIC90 [12] [µg/mL]	MIC90 [13] [µg/mL]	MIC90 [14] [µg/mL]	MIC90 [15] [µg/mL]	MIC90 [16] [µg/mL]	MIC90 [17] [µg/mL]	MIC90 [18] [µg/mL]	CC50 at 72 h [19] [µg/mL]	MIC90 [20] [µg/mL]	other results
CO/N=C1\C(=O)N(CCCN2CCN(c3cc4c(cc3F)c(=O)c(C(=O)O)cn4C3CC3)CC2)c2ccccc21	≤ 0.03	≤ 0.03	≤ 0.03	≤ 0.03	0.25 (≈ 0.457 µM)	≤ 0.03	0.125 (≈ 0.228 µM)	≤ 0.03	32 (≈ 58.4 µM)	0.39 (≈ 0.712 µM)	2 (≈ 3.65 µM)	8 (≈ 14.6 µM)	0.06 (≈ 0.11 µM)	0.125 (≈ 0.228 µM)	1 (≈ 1.83 µM)	1 (≈ 1.83 µM)	≤ 0.03	0.5 (≈ 0.913 µM)	32 (≈ 58.4 µM)	0.5 (≈ 0.913 µM)	MIC90 [21]: ≤ 0.03 µg/mL; MIC90 [22]: 0.5 µg/mL (≈ 0.913 µM); MIC90 [23]: 0.06 µg/mL (≈ 0.11 µM); MIC90 [24]: ≤ 0.03 µg/mL; MIC90 [25]: ≤ 0.03 µg/mL
CO/N=C1\C(=O)N(CCCN2CCN(c3cc4c(cc3F)c(=O)c(C(=O)OCCCN3C(=O)/C(=N/OC)c5ccccc53)cn4C3CC3)CC2)c2ccccc21	4 (≈ 5.24 µM)	64 (≈ 83.8 µM)	32 (≈ 41.9 µM)	32 (≈ 41.9 µM)	> 128	64 (≈ 83.8 µM)	32 (≈ 41.9 µM)	32 (≈ 41.9 µM)	> 128	12.5 (≈ 16.4 µM)	128 (≈ 168 µM)	128 (≈ 168 µM)	64 (≈ 83.8 µM)	128 (≈ 168 µM)	128 (≈ 168 µM)	64 (≈ 83.8 µM)	4 (≈ 5.24 µM)	64 (≈ 83.8 µM)	64 (≈ 83.8 µM)	64 (≈ 83.8 µM)	MIC90 [21]: 128 µg/mL (≈ 168 µM); MIC90 [22]: 128 µg/mL (≈ 168 µM); MIC90 [23]: 128 µg/mL (≈ 168 µM); MIC90 [24]: 64 µg/mL (≈ 83.8 µM); MIC90 [25]: 64 µg/mL (≈ 83.8 µM)
CCO/N=C1\C(=O)N(CCCN2CCN(c3cc4c(cc3F)c(=O)c(C(=O)O)cn4C3CC3)CC2)c2ccc(C)cc21	≤ 0.03	≤ 0.03	≤ 0.03	≤ 0.03	0.125 (≈ 0.217 µM)	≤ 0.03	0.125 (≈ 0.217 µM)	≤ 0.03	32 (≈ 55.6 µM)	3.12 (≈ 5.42 µM)	2 (≈ 3.47 µM)	4 (≈ 6.95 µM)	0.06 (≈ 0.104 µM)	0.125 (≈ 0.217 µM)	1 (≈ 1.74 µM)	1 (≈ 1.74 µM)	≤ 0.03	0.5 (≈ 0.869 µM)	128 (≈ 222 µM)	0.5 (≈ 0.869 µM)	MIC90 [21]: ≤ 0.03 µg/mL; MIC90 [22]: 0.5 µg/mL (≈ 0.869 µM); MIC90 [23]: 0.06 µg/mL (≈ 0.104 µM); MIC90 [24]: ≤ 0.03 µg/mL; MIC90 [25]: ≤ 0.03 µg/mL
Cc1ccc2c(c1)C(=O)C(=O)N2CCCOC(=O)c1cn(C2CC2)c2cc(N3CCN(CCCN4C(=O)C(=O)c5cc(C)ccc54)CC3)c(F)cc2c1=O	8 (≈ 10.9 µM)	128 (≈ 174 µM)	64 (≈ 87.2 µM)	64 (≈ 87.2 µM)	> 128	64 (≈ 87.2 µM)	32 (≈ 43.6 µM)	32 (≈ 43.6 µM)	> 128	50 (≈ 68.1 µM)	128 (≈ 174 µM)	128 (≈ 174 µM)	> 128	64 (≈ 87.2 µM)	> 128	128 (≈ 174 µM)	8 (≈ 10.9 µM)	64 (≈ 87.2 µM)	64 (≈ 87.2 µM)	64 (≈ 87.2 µM)	MIC90 [21]: 64 µg/mL (≈ 87.2 µM); MIC90 [22]: 64 µg/mL (≈ 87.2 µM); MIC90 [23]: 128 µg/mL (≈ 174 µM); MIC90 [24]: 128 µg/mL (≈ 174 µM); MIC90 [25]: 64 µg/mL (≈ 87.2 µM)
O=C1C(=O)N(CCCN2CCN(c3cc4c(cc3F)c(=O)c(C(=O)O)cn4C3CC3)CC2)c2ccccc21	≤ 0.03	0.03 (≈ 0.0579 µM)	≤ 0.03	0.125 (≈ 0.241 µM)	0.25 (≈ 0.482 µM)	≤ 0.03	0.25 (≈ 0.482 µM)	0.03 (≈ 0.0579 µM)	64 (≈ 123 µM)	0.2 (≈ 0.386 µM)	4 (≈ 7.71 µM)	8 (≈ 15.4 µM)	0.25 (≈ 0.482 µM)	0.25 (≈ 0.482 µM)	1 (≈ 1.93 µM)	1 (≈ 1.93 µM)	≤ 0.03	1 (≈ 1.93 µM)	128 (≈ 247 µM)	1 (≈ 1.93 µM)	MIC90 [21]: ≤ 0.03 µg/mL; MIC90 [22]: 1 µg/mL (≈ 1.93 µM); MIC90 [23]: 0.125 µg/mL (≈ 0.241 µM); MIC90 [24]: ≤ 0.03 µg/mL; MIC90 [25]: ≤ 0.03 µg/mL
